How the values were obtained:
[1] = molecular target: T1, Ectonucleoside triphosphate diphosphohydrolase 1 (Homo sapiens, UniProt P49961); assay: Inhibition of human CD39 expressed in CHO cells incubated for 4 hrs before addition of ATP and further incubated for 60 mins by colorimetric assay
T1 sequence (P49961 whole entry): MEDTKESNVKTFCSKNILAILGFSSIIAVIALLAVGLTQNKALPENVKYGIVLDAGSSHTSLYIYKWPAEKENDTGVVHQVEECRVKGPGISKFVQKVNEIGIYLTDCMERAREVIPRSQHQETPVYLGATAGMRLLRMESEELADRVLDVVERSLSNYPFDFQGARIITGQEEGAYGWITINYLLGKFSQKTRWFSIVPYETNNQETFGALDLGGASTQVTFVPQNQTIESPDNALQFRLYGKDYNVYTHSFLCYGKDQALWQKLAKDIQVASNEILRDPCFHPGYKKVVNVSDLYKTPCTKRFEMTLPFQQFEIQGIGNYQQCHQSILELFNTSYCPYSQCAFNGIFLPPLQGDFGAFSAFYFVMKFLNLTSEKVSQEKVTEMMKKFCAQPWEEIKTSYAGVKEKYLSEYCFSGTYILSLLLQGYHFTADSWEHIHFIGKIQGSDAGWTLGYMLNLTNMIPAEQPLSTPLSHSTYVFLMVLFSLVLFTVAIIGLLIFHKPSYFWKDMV

[2] = molecular target: T2, Ectonucleoside triphosphate diphosphohydrolase 2 (Homo sapiens, UniProt Q9Y5L3); assay: Inhibition of human NTPDase-2 expressed in CHO-K1 cells in presence of DNA/LTX mixture; type: cell-based
T2 sequence (Q9Y5L3 whole entry): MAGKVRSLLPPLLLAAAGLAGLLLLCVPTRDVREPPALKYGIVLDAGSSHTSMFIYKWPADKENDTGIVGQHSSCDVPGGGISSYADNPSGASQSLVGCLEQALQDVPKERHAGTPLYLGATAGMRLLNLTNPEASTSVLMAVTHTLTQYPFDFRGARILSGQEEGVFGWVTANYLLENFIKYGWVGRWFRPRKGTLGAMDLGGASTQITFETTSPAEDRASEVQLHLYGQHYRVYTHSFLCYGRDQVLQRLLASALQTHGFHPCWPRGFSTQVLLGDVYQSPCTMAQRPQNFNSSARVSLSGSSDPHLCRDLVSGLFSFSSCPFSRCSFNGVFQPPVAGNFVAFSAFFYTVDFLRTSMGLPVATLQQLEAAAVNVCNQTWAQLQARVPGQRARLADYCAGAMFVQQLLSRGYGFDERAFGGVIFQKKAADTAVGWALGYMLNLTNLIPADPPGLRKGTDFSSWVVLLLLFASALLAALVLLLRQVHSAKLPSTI
Procedure, shortened: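 CHO-K1 cells transfected overnight (Lipofectamine LTX) with NTPDase2, 3 or 8 plasmid, then harvested into HEPES pH 7.4 buffer. 10,000 cells/well, 2% DMSO, 16-point 1:3 compound dilutions (final 10–0 μM), 1 h preincubation at 37 °C. ATP added at 25 (NTPDase2), 15 (NTPDase3) or 30 μM (NTPDase8), 50 min at 37 °C. Phosphate read with PiColorLock Gold at 620 nm.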

[3] = Stability in rat hepatocytes; type: ADME, cell-based, Hepatocyte
[4] = molecular target: T3, 5'-nucleotidase (Mus musculus, UniProt Q61503); assay: Inhibition of soluble mouse CD73 incubated for 60 mins before addition of AMP and further incubated for 60 mins by colorimetric assay
T3 sequence (Q61503 whole entry): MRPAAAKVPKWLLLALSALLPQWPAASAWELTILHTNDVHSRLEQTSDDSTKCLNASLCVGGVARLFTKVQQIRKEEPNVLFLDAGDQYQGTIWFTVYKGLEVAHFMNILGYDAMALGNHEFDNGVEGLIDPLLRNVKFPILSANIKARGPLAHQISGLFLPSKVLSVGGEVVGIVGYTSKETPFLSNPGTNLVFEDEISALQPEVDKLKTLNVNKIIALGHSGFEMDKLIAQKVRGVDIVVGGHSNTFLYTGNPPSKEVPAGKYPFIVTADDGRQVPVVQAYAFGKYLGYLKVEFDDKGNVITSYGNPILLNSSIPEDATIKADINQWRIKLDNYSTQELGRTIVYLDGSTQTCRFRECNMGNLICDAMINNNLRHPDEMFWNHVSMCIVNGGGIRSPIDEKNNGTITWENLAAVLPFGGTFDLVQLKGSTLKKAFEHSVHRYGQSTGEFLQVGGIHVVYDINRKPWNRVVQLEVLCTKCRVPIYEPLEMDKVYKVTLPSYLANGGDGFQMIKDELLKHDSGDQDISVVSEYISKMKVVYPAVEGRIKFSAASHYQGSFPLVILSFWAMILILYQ

[5] = Stability in human hepatocytes; type: ADME, cell-based, Hepatocyte
[6] = Stability in dog hepatocytes; type: ADME, cell-based, Canis lupus familiaris, Hepatocyte
[7] = molecular target: 5'-nucleotidase (Homo sapiens, UniProt P21589); assay: Inhibition of soluble human CD73 incubated for 60 mins before addition of AMP and further incubated for 60 mins by colorimetric assay
5'-nucleotidase (Homo sapiens, UniProt P21589), sequence (P21589 whole entry): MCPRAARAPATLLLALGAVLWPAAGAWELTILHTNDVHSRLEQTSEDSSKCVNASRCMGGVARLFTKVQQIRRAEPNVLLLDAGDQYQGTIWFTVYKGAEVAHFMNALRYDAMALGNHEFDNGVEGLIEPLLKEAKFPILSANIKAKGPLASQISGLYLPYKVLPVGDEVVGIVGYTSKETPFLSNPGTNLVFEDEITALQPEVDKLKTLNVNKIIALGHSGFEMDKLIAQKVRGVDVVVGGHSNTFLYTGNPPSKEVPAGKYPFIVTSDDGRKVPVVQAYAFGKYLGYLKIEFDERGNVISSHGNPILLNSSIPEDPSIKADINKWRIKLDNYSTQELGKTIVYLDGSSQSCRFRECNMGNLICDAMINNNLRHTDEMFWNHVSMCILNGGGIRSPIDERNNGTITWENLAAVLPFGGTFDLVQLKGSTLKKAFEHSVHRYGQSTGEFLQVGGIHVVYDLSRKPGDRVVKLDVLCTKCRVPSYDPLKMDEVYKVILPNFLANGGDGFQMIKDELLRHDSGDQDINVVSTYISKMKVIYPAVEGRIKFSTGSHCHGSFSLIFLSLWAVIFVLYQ

- IC50 [1]: > 10000 nM
- IC50 [2]: > 10000 nM
- Stabilty [3]: Stable
- IC50 [4]: 3 nM
- Stabilty [5]: Stable
- Stabilty [6]: Stable
- IC50 [7]: 0.86 nM
SMILES: O=P(O)(O)COC[C@H]1O[C@@H](n2ncc3c(NC4CCCC4)nc(Cl)nc32)[C@H](O)[C@@H]1O

Source: ChEMBL document CHEMBL4765491, “Discovery of Potent and Selective Methylenephosphonic Acid CD73 Inhibitors” (J Med Chem, 2021)
